Like-named read-outs stand apart in the source and are kept apart here.
Experiments:
[1] = tested on: RAW 264.7 macrophage cells; experiment: Protection from PMA-induced cytotoxicity; format: cell-based
[2] = tested on: RAW 264.7 macrophage cells; experiment: Intracellular ROS by DHE fluorescence in PMA-treated macrophages; format: cell-based; conditions: PMA 1 μg/mL 3 h; DHE 10 μM 30 min
[3] = tested on: RAW 264.7 cells; experiment: Cytotoxicity
[4] = H2S release measured with H2S-sensitive electrochemical probe; format: physicochemical
[5] = Conventional and cryogenic TEM of self-assembled nanostructures; format: physicochemical
[6] = Nile Red assay, critical aggregation concentration; format: physicochemical; conditions: Nile Red fluorescence; 10 mM phosphate buffer pH 7.4, room temperature
Summary of the method: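 Test compound dissolved in 10 mM phosphate buffer pH 7.4 at room temperature, where it self-assembles. Nile Red fluorescence intensity was recorded across a series of test compound concentrations. CAC was calculated from the rise in intensity with concentration, taken as Nile Red solubilisation in the hydrophobic domain.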

[7] = Static light scattering; format: physicochemical; conditions: average
[8] = PMA 2 μg/mL 3 h, Cys 800 μM, AdKOKOEE and AdKSKSE 200 μM (+ Cys), GYY4137 and Na2S 400 μM, Figure 4B
[9] = conventional and cryo-TEM, PB 10 mM pH 7.4, 1 mM

Compound: N[C@@H](CS)C(=O)O [Cys, cysteine, reference compound]
- protective effect on viability of PMA-treated cells [1, 8]: Neither treatment with Cys alone nor treatment with a combination of the non-H2S-releasing control peptide (AdKOKOEE) and Cys showed any protective effect

Compound: C1COCCN1.COc1ccc(P(=S)(S)N2CCOCC2)cc1 (stereo not drawn) [GYY4137, reference compound]
- protective effect on viability of PMA-treated cells [1]: Neither affected cell viability

Compound: [Na+].[Na+].[S-2] [Na2S, sodium sulfide, reference compound]
- protective effect on viability of PMA-treated cells [1]: Neither affected cell viability

Compound: CCCCCCCCCCCCCC(=O)O[C@@H]1[C@@H](C)[C@@]2(O)[C@@H](C=C(CO)C[C@]3(O)C(=O)C(C)=C[C@@H]23)[C@@H]2C(C)(C)[C@]12OC(C)=O [PMA, phorbol 12-myristate 13-acetate]
- ROS level (DHE red fluorescent signal) after PMA alone, versus untreated cells [2]: much brighter
- concentration inducing significant cytotoxicity ([3]; Figure 4A): ≥ 1 µg/mL
- cell viability after PMA alone ([3]; PMA 2 μg/mL): 67%

Compound: AdKOKOEE
- protective effect on viability of PMA-treated cells [1, 8]: Neither treatment with Cys alone nor treatment with a combination of the non-H2S-releasing control peptide (AdKOKOEE) and Cys showed any protective effect

Compound: AdKSKSE
- protective effect on viability of PMA-treated cells [1, 8]: some cell protective ability, but it was not as good as AdKSKSEE
- H2S release rate relative to AdKsKsEE ([4]; Figure S13, both contain two SATO units and release similar amounts): somewhat faster
- average length of short nanoworms ([5]; conventional TEM, UA stained, PB 10 mM pH 7.4, 100 μM): 33±2 nm

Compound: AdKSKSEE
- cell viability on co-treatment with PMA ([1]; PMA 2 μg/mL, AdKSKSEE 200 μM + Cys 800 μM, 3 h, three experiments with five replicates): 95%
- H2S release peaking time ([4]; PHDC 1 mM + Cys 4 mM in PB at rt, electrochemical probe, average of three runs): 125 ± 15 min
- H2S release without Cys ([4]; PHDC 1 mM in PB at rt, no Cys, electrochemical probe): minimal H2S was detected
- critical aggregation concentration (CAC) [6]: 27 µM
- aggregation number (molecules per crescent nanostructure) [7]: 600
- average external diameter of crescent nanostructures [5, 9]: 28±3 nm
- average width of crescent nanostructures [5, 9]: 5±1 nm
- aggregation number, estimate from nanocrescent volume ([5]; nanocrescent volume from TEM dimensions divided by estimated molecular volume): 560

Source: article PMC7702297 (Journal of the American Chemical Society, 2020)
